In general, inhibition refers to how much of the control response was suppressed.

Here are results for five compounds from ChEMBL document CHEMBL1159338, “New dimeric naphthopyrones from Aspergillus niger” (J Nat Prod, 2003).

Calls of active or inactive are those of the source. The calls are words filed in the database; no cut-off is given here.

In experiment [1] the target is Telomerase reverse transcriptase (Homo sapiens) (UniProt O14746). The experiment can be described thus: Inhibition of human telomerase activity at 100 ug/mL by TRAP assay. Put shortly:
(§1)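 TRAP format: DMSO-dissolved samples in a 50 µL mix with HT1080 cell extract, pH 8.3 Tris-HCl/KCl/MgCl2/EGTA/Tween 20 buffer, TS primer, 50 µM each dNTP, 2 U Taq and [32P]dCTP; CX primer held under wax. Extension ran 30 min at 23 °C, then 90 °C for 90 s and 31 PCR cycles. Products were bound to DE-51 paper and scintillation-counted. Inhibition was taken relative to DMSO, minus RNase-treated extract background.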

The target of experiment [2] is DNA polymerase I, thermostable (Thermus aquaticus) (UniProt P19821). The experiment can be described thus: Inhibition of Taq polymerase in RNase treated human HT1080 cells at 100 ug/mL by PCR. The note with it: HT-1080. It is filed as cell-based.
Experiment [3] concerns the target Telomerase reverse transcriptase (Homo sapiens) (UniProt O14746). In words: Inhibition of human telomerase activity by TRAP assay. The note with it: concentration not given here. In a few lines:
as §1

Telomerase reverse transcriptase (Homo sapiens), sequence (O14746 whole entry): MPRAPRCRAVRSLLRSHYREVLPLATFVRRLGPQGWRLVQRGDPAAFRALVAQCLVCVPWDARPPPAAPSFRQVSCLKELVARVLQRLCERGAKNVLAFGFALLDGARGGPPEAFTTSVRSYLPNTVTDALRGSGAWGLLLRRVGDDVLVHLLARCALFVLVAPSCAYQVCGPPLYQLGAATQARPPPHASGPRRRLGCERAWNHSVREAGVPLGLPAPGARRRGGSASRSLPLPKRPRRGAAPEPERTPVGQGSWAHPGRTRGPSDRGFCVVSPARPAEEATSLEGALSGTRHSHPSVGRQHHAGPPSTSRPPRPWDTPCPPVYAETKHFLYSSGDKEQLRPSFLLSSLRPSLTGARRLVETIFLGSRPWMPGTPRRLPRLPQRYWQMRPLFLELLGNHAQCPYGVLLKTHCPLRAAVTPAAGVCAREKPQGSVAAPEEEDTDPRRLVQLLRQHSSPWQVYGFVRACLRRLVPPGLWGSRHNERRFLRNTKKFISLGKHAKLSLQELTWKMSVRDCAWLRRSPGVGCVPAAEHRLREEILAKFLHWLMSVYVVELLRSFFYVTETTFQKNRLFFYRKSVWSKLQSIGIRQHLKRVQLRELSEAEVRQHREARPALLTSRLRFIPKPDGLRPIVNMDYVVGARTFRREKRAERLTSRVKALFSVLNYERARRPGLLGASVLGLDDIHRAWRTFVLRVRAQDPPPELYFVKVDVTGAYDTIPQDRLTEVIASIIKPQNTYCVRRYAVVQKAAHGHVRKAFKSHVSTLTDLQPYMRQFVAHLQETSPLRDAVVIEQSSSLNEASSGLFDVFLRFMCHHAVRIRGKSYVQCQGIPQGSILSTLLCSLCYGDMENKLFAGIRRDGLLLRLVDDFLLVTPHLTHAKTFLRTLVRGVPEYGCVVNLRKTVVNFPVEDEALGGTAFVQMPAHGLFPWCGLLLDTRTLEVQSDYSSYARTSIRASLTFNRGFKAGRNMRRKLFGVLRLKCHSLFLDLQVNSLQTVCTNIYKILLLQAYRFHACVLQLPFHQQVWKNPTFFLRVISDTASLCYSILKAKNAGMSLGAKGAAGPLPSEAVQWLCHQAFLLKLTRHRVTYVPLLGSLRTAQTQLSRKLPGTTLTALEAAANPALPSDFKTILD
DNA polymerase I, thermostable (Thermus aquaticus), sequence (P19821 whole entry): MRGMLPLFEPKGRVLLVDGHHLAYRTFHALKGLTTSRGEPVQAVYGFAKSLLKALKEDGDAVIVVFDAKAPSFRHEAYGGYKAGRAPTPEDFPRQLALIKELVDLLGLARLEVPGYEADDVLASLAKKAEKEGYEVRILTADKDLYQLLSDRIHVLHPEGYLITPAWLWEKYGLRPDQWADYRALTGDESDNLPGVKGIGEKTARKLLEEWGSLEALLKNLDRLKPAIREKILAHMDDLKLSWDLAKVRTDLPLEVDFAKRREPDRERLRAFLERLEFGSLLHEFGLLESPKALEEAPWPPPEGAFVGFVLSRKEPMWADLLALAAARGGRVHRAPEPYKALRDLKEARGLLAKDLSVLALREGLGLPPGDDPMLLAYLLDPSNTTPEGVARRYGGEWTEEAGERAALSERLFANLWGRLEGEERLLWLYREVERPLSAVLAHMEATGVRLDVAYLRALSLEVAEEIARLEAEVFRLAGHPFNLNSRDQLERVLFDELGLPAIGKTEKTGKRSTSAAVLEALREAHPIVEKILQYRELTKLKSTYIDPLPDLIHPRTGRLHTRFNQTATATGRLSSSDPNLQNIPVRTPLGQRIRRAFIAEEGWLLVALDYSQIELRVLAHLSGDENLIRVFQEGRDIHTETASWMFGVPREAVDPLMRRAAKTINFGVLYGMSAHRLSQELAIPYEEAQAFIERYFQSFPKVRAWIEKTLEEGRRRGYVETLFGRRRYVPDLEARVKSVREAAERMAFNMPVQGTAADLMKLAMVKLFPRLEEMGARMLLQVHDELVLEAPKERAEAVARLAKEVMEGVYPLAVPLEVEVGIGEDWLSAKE

Regarding `COc1cc(OC)c2c(c1)c(-c1c(OC)cc3cc(O)c4c(=O)cc(C)oc4c3c1OC)c(O)c1c(=O)cc(C)oc12`, the outcome in experiment [1] was inactive.

In the case of `COc1cc(OC)c2c(O)c3c(=O)cc(C)oc3c(-c3c(OC)cc4cc5oc(C)cc(=O)c5c(O)c4c3OC)c2c1`, the result in experiment [1] was inactive. Further, the inhibition in experiment [2] was determined as 49%; in experiment [3], 52%.

As for `COc1cc(OC)c2c(O)c3c(=O)cc(C)oc3c(-c3c(OC)cc4cc(O)c5c(=O)cc(C)oc5c4c3OC)c2c1`, the outcome in experiment [1] was inactive. The inhibition in experiment [2] and in experiment [3] was 40% in each case.

`COc1cc(OC)c2c(O)c3c(=O)cc(C)oc3c(-c3c(O)cc4cc(O)c5c(=O)cc(C)oc5c4c3OC)c2c1`: the result in experiment [1] was inactive. For the same compound, the inhibition in experiment [2] came out at 40%; in experiment [3] it was 41%.

Consider `COc1cc(OC)c2c(c1)c(-c1c(OC)cc3cc4oc(C)cc(=O)c4c(O)c3c1OC)c(O)c1c(=O)cc(C)oc12`, for which, in experiment [1], the result was inactive.
